Measurements from ChEMBL document CHEMBL3102739, “Synthesis and antiproliferative activity of conformationally restricted 1,2,3-triazole analogues of combretastatins in the sea urchin embryo model and against human cancer cell lines” (Bioorg Med Chem, 2014).

Experiments:
MDA-MB-468 = experiment: Growth inhibition of human MDA-MB-468 cells after 48 hrs by SRB assay; format: functional; settings: MDA-MB-468, 48 h
[1] = Growth inhibition of human Hs578T cells after 48 hrs by SRB assay; format: functional; settings: Hs-578T
BT-549 = experiment: Growth inhibition of human BT549 cells after 48 hrs by SRB assay; format: functional; settings: BT-549, 48 h
MDA-MB-231 = experiment: Growth inhibition of human MDA-MB-231 cells after 48 hrs by SRB assay; format: functional; settings: MDA-MB-231, 48 h
DU-145 = experiment: Growth inhibition of human DU145 cells after 48 hrs by SRB assay; format: functional; settings: DU-145, 48 h
MCF7 = experiment: Growth inhibition of human MCF7 cells after 48 hrs by SRB assay; format: functional; settings: MCF7, 48 h
[2] = Growth inhibition of human UO31 cells after 48 hrs by SRB assay; format: functional; settings: UO-31, 48 h
PC-3 = experiment: Growth inhibition of human PC3 cells after 48 hrs by SRB assay; format: functional; settings: PC-3, 48 h
TK-10 = experiment: Growth inhibition of human TK10 cells after 48 hrs by SRB assay; format: functional; settings: TK-10, 48 h
[3] = Growth inhibition of human RXF393 cells after 48 hrs by SRB assay; format: functional; settings: RXF 393, 48 h
SN12C = experiment: Growth inhibition of human SN12C cells after 48 hrs by SRB assay; format: functional
ACHN = experiment: Growth inhibition of human ACHN cells after 48 hrs by SRB assay; format: functional
CAKI-1 = experiment: Growth inhibition of human CAKI-1 cells after 48 hrs by SRB assay; format: functional; settings: CAKI-1, 48 h
786-0 = experiment: Growth inhibition of human 786-0 cells after 48 hrs by SRB assay; format: functional; settings: 786-0, 48 h
A498 = experiment: Growth inhibition of human A498 cells after 48 hrs by SRB assay; format: functional; settings: A498, 48 h
SK-OV-3 = experiment: Growth inhibition of human SKOV3 cells after 48 hrs by SRB assay; format: functional; settings: SK-OV-3, 48 h
[4] = Growth inhibition of human NCI-ADR-RES cells after 48 hrs by SRB assay; format: functional
OVCAR-8 = experiment: Growth inhibition of human OVCAR8 cells after 48 hrs by SRB assay; format: functional; settings: OVCAR-8, 48 h
[5] = Growth inhibition of human OVCAR4 cells after 48 hrs by SRB assay; format: functional; settings: OVCAR-4, 48 h
[6] = Growth inhibition of human OVCAR5 cells after 48 hrs by SRB assay; format: functional; settings: OVCAR-5, 48 h
OVCAR-3 = experiment: Growth inhibition of human OVCAR3 cells after 48 hrs by SRB assay; format: functional; settings: OVCAR-3, 48 h
IGROV-1 = experiment: Growth inhibition of human IGROV1 cells after 48 hrs by SRB assay; format: functional; settings: IGROV-1, 48 h
[7] = Growth inhibition of human UACC257 cells after 48 hrs by SRB assay; format: functional; settings: UACC-257, 48 h
UACC-62 = experiment: Growth inhibition of human UACC62 cells after 48 hrs by SRB assay; format: functional; settings: UACC-62, 48 h
SK-MEL-5 = experiment: Growth inhibition of human SK-MEL-5 cells after 48 hrs by SRB assay; format: functional; settings: SK-MEL-5, 48 h
SK-MEL-28 = experiment: Growth inhibition of human SK-MEL-28 cells after 48 hrs by SRB assay; format: functional; settings: SK-MEL-28, 48 h
MDA-MB-435 = experiment: Growth inhibition of human MDA-MB-435 cells after 48 hrs by SRB assay; format: functional; settings: MDA-MB-435, 48 h
M14 = experiment: Growth inhibition of human M14 cells after 48 hrs by SRB assay; format: functional; settings: M14, 48 h
SNB-75 = experiment: Growth inhibition of human SNB75 cells after 48 hrs by SRB assay; format: functional; settings: SNB-75, 48 h
[8] = Growth inhibition of human SF539 cells after 48 hrs by SRB assay; format: functional; settings: SF-539, 48 h
SF-295 = experiment: Growth inhibition of human SF295 cells after 48 hrs by SRB assay; format: functional; settings: SF-295, 48 h
SF-268 = experiment: Growth inhibition of human SF268 cells after 48 hrs by SRB assay; format: functional; settings: SF-268, 48 h
SW-620 = experiment: Growth inhibition of human SW620 cells after 48 hrs by SRB assay; format: functional; settings: SW-620, 48 h
KM12 = experiment: Growth inhibition of human KM12 cells after 48 hrs by SRB assay; format: functional; settings: KM12, 48 h
HT-29 = experiment: Growth inhibition of human HT-29 cells after 48 hrs by SRB assay; format: functional; settings: HT-29, 48 h
HCT-15 = experiment: Growth inhibition of human HCT15 cells after 48 hrs by SRB assay; format: functional; settings: HCT-15, 48 h
[9] = Growth inhibition of human HCC2998 cells after 48 hrs by SRB assay; format: functional; settings: HCC 2998, 48 h
HCT-116 = experiment: Growth inhibition of human HCT116 cells after 48 hrs by SRB assay; format: functional; settings: HCT-116, 48 h
COLO 205 = experiment: Growth inhibition of human COLO205 cells after 48 hrs by SRB assay; format: functional; settings: COLO 205, 48 h
NCI-H522 = experiment: Growth inhibition of human NCI-H522 cells after 48 hrs by SRB assay; format: functional; settings: NCI-H522, 48 h
NCI-H460 = experiment: Growth inhibition of human NCI-H460 cells after 48 hrs by SRB assay; format: functional; settings: NCI-H460, 48 h
NCI-H322M = experiment: Growth inhibition of human NCI-H322M cells after 48 hrs by SRB assay; format: functional
NCI-H23 = experiment: Growth inhibition of human NCI-H23 cells after 48 hrs by SRB assay; format: functional; settings: NCI-H23, 48 h
NCI-H226 = experiment: Growth inhibition of human NCI-H226 cells after 48 hrs by SRB assay; format: functional; settings: NCI-H226, 48 h
HOP-62 = experiment: Growth inhibition of human HOP62 cells after 48 hrs by SRB assay; format: functional; settings: HOP-62, 48 h
A549 = experiment: Growth inhibition of human A549 cells after 48 hrs by SRB assay; format: functional; settings: A549, 48 h
RPMI-8226 = experiment: Growth inhibition of human RPMI8226 cells after 48 hrs by SRB assay; format: functional; settings: RPMI-8226, 48 h
SR = experiment: Growth inhibition of human SR cells after 48 hrs by SRB assay; format: functional
MOLT-4 = experiment: Growth inhibition of human MOLT4 cells after 48 hrs by SRB assay; format: functional; settings: MOLT-4, 48 h
K562 = experiment: Growth inhibition of human K562 cells after 48 hrs by SRB assay; format: functional; settings: K562, 48 h
CCRF-CEM = experiment: Growth inhibition of human CCRF-CEM cells after 48 hrs by SRB assay; format: functional
HL-60(TB) = experiment: Growth inhibition of human HL-60(TB) cells after 48 hrs by SRB assay; format: functional; settings: HL-60, 48 h
Paracentrotus lividus [10] = experiment: Antimitotic activity against sea urchin embryo free-swimming blastula model assessed as embryo spinning compound treated at 8 to 10 hrs post-fertilization measured after 0.25 to 20 hrs; format: functional, Blastula stage
Paracentrotus lividus [11] = experiment: Antimitotic activity against sea urchin embryo model assessed as cleavage arrest of fertilized egg compound treated at 8 to 20 mins post-fertilization and 45 to 55 mins prior to first mitotic cycle completion measured 2.5 to 5.5 hrs post-fertilization; format: functional
Method in brief: (§1)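 Fertilized eggs are exposed 8–20 min after fertilization to 2-fold decreasing concentrations. Stocks are 10 mM in DMSO, then diluted 10-fold in 95% EtOH; final DMSO is at most 0.05% and EtOH at most 1%. Embryos are kept as a monolayer, up to 2000 embryos/mL, in filtered seawater at room temperature. The value is the threshold concentration giving cleavage alteration, embryo death before hatching or full mitotic arrest. Duplicates were run.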

Paracentrotus lividus [12] = experiment: Antimitotic activity against sea urchin embryo model assessed as cleavage alteration of fertilized egg compound treated at 8 to 20 mins post-fertilization and 45 to 55 mins prior to first mitotic cycle completion measured 2.5 to 5.5 hrs post-fertilization; format: functional; method in brief: as §1
SNB-19 = experiment: Growth inhibition of human SNB19 cells after 48 hrs by SRB assay; format: functional; settings: SNB-19, 48 h

COc1ccc(-c2nn[nH]c2-c2cc(OC)c3c(c2)OCO3)cc1
GI50 (MDA-MB-468): 19 nM
GI50 [1]: 22 nM
GI50 (BT-549): 121 nM
GI50 (MDA-MB-231): 45 nM
GI50 (DU-145): 32 nM
GI50 (MCF7): < 10 nM
GI50 [2]: 51 nM
GI50 (PC-3): 35 nM
GI50 (TK-10): 14700 nM
GI50 [3]: 17 nM
GI50 (SN12C): 61 nM
GI50 (ACHN): 40 nM
GI50 (CAKI-1): 11 nM
GI50 (786-0): 32 nM
GI50 (A498): < 10 nM
GI50 (SK-OV-3): 23 nM
GI50 [4]: < 10 nM
GI50 (OVCAR-8): 40 nM
GI50 [5]: 518 nM
GI50 [6]: 49 nM
GI50 (OVCAR-3): 10 nM
GI50 (IGROV-1): 23 nM
GI50 [7]: 23000 nM
GI50 (UACC-62): < 10 nM
GI50 (SK-MEL-5): 29 nM
GI50 (SK-MEL-28): 35 nM
GI50 (MDA-MB-435): < 10 nM
GI50 (M14): 13 nM
GI50 (SNB-75): 16 nM
GI50 [8]: 17 nM
GI50 (SF-295): < 10 nM
GI50 (SF-268): 101 nM
GI50 (SW-620): 14 nM
GI50 (KM12): 23 nM
GI50 (HT-29): 34 nM
GI50 (HCT-15): < 10 nM
GI50 [9]: 44 nM
GI50 (HCT-116): 19 nM
GI50 (COLO 205): 255 nM
GI50 (NCI-H522): < 10 nM
GI50 (NCI-H460): 11 nM
GI50 (NCI-H322M): 57 nM
GI50 (NCI-H23): 33 nM
GI50 (NCI-H226): 294 nM
GI50 (HOP-62): < 10 nM
GI50 (A549): 24 nM
GI50 (RPMI-8226): 33 nM
GI50 (SR): < 10 nM
GI50 (MOLT-4): 63 nM
GI50 (K562): < 10 nM
GI50 (CCRF-CEM): 26 nM
GI50 (HL-60(TB)): 23 nM
EC (Paracentrotus lividus [10]): 0.05 µM
EC (Paracentrotus lividus [11]): 0.002 µM
EC (Paracentrotus lividus [12]): 0.0005 µM

COc1ccc(-c2cnnn2-c2cc(OC)c3c(c2)OCO3)cc1
GI50 (MDA-MB-468): 62 nM
GI50 [1]: 154 nM
GI50 (BT-549): 160 nM
GI50 (MDA-MB-231): 135 nM
GI50 (DU-145): 232 nM
GI50 (MCF7): 47 nM
GI50 [2]: 692 nM
GI50 (PC-3): 150 nM
GI50 [3]: 157 nM
GI50 (SN12C): 486 nM
GI50 (ACHN): 607 nM
GI50 (CAKI-1): 98 nM
GI50 (786-0): 363 nM
GI50 (A498): 49 nM
GI50 (SK-OV-3): 271 nM
GI50 [4]: 38 nM
GI50 (OVCAR-8): 284 nM
GI50 [5]: 4170 nM
GI50 [6]: 374 nM
GI50 (OVCAR-3): 53 nM
GI50 (IGROV-1): 123 nM
GI50 [7]: 74900 nM
GI50 (UACC-62): 72 nM
GI50 (SK-MEL-5): 235 nM
GI50 (SK-MEL-28): 725 nM
GI50 (MDA-MB-435): 22 nM
GI50 (M14): 61 nM
GI50 (SNB-75): 119 nM
GI50 [8]: 95 nM
GI50 (SNB-19): > 100000 nM
GI50 (SF-295): 73 nM
GI50 (SF-268): 611 nM
GI50 (SW-620): 56 nM
GI50 (KM12): 60 nM
GI50 (HT-29): 40 nM
GI50 (HCT-15): 45 nM
GI50 [9]: 258 nM
GI50 (HCT-116): 64 nM
GI50 (COLO 205): 53 nM
GI50 (NCI-H522): 21 nM
GI50 (NCI-H460): 55 nM
GI50 (NCI-H322M): 673 nM
GI50 (NCI-H226): 4670 nM
GI50 (HOP-62): 125 nM
GI50 (A549): 88 nM
GI50 (RPMI-8226): 253 nM
GI50 (SR): 41 nM
GI50 (MOLT-4): 122 nM
GI50 (K562): 41 nM
GI50 (CCRF-CEM): 132 nM
GI50 (HL-60(TB)): 51 nM
EC (Paracentrotus lividus [10]): 0.5 µM
EC (Paracentrotus lividus [11]): 0.1 µM
EC (Paracentrotus lividus [12]): 0.01 µM
